# Assays:
# [1] = biological target: Estrogen receptor (Rattus norvegicus) (UniProt P06211+Q62986); test: Relative binding affinity for estrogen receptor of rat uterine cytosol; type: protein assay
# In short: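 Cytosol from uteri of Sprague-Dawley rats taken 24 h after castration, homogenized in TEGDMo buffer (pH 7.4), spun at 105 000g. Incubated on ice overnight with 1 nM [3H]E2 and competitor at 10^-12 to 10^-6 M. Dextran-coated charcoal separation, counting. RBA = EC50 E2 / EC50 analogue × 100, at least three duplicate experiments.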
# [2] = biological target: T1, Estrogen receptor (Homo sapiens) (UniProt P03372); test: Inhibition of [3H]E2 binding to human Estrogen receptor-alpha ligand binding domain (LBD) expressed in Escherichia coli lysates
# T1 sequence (whole entry): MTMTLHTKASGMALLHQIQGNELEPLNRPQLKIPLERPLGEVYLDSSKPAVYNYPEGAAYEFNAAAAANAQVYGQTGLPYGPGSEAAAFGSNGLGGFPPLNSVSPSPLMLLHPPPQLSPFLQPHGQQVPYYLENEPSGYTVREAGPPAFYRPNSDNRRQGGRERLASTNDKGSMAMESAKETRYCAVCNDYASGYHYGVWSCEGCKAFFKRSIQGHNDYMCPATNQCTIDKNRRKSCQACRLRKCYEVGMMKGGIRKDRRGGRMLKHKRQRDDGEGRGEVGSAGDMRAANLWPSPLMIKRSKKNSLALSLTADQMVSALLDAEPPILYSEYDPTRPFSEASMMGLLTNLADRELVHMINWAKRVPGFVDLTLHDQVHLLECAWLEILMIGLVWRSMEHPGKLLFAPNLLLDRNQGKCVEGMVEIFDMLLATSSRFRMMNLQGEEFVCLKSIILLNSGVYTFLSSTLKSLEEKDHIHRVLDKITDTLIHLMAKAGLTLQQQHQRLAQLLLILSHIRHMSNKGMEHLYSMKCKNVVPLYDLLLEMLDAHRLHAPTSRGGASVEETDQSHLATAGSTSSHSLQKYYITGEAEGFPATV
# In short: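 Human ERα LBD (M250-V595) expressed in E. coli lysates, competed against [3H]E2 overnight at room temperature. Bound separated by dextran-coated charcoal. RBA = EC50 of E2 / EC50 of analogue × 100, from at least three experiments in duplicate.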
# Ishikawa [3] = test: Estrogenic potency measured as stimulation of alkaline phosphatase activity relative to E2 in human endometrialadenocarcinoma cells (Ishikawa); type: functional
# In short: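 Ishikawa human endometrial adenocarcinoma cells grown in phenol red-free medium with charcoal-stripped bovine serum and steroid over at least 6 orders of magnitude for 3 days. Cells washed, freeze-thawed, then given 5 mM p-nitrophenyl phosphate at pH 9.8, with kinetic reading of p-nitrophenol at 405 nm. At least three experiments in duplicate; EC50 by curve fitting.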
# Ishikawa [4] = test: Inhibitory constant against stimulation of alkaline phosphatase activity in Ishikawa cells; (agonist); type: functional, cell-based, Homo sapiens
# [5] = biological target: Estrogen receptor beta (Homo sapiens) (UniProt Q92731); test: Inhibition of [3H]E2 binding to human Estrogen receptor-beta ligand binding domain (LBD) expressed in Escherichia coli lysates
# In short: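 Human ERβ LBD (M214-Q530) in E. coli lysates; overnight room-temperature competition with [3H]E2, charcoal separation of bound from free. RBA relative to E2 from EC50 ratio × 100, at least three duplicate experiments.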
# Ishikawa [6] = test: Inhibitory constant against stimulation of alkaline phosphatase activity in Ishikawa cells; mixed agonist/antagonist moderate activity; type: functional, cell-based, Homo sapiens
# Ishikawa [7] = test: Inhibitory constant of the compound against stimulationofalkaline phosphatase activity inIshikawa cells; weak mixed agonist/antagonist; type: functional, cell-based, Homo sapiens
# Ishikawa [8] = test: Inhibitory constant against stimulation of alkaline phosphatase activity in Ishikawa cells; type: functional, cell-based, Homo sapiens
# Ishikawa [9] = test: Inhibitory constant against stimulation of alkaline phosphatase activity in Ishikawa cells; weak mixed agonist/antagonist; type: functional, cell-based, Homo sapiens
# Ishikawa [10] = test: Inhibitory constant against stimulation of alkaline phosphatase activity in Ishikawa cells; ag./ant. is mixed agonist/antagonist; type: functional, cell-based, Homo sapiens
# Ishikawa [11] = test: Inhibitory constant against stimulation of alkaline phosphatase activity in Ishikawa cells; not active; type: functional, cell-based, Homo sapiens
# Ishikawa [12] = test: Inhibitory constant against stimulation of alkaline phosphatase activity in Ishikawa cells; na is not active; type: functional, cell-based, Homo sapiens
# Ishikawa [13] = test: Relative stimulatory activity in Ishikawa cells with respect to E2; type: functional, Homo sapiens
# In short: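 Ishikawa alkaline phosphatase induction: phenol red-free medium, charcoal-stripped bovine serum, 3-day exposure to steroid across at least 6 log units. Read kinetically at 405 nm with 5 mM p-nitrophenyl phosphate, pH 9.8. RSA = (1/EC50 analogue) / (1/EC50 E2) × 100, fitted in at least three duplicate experiments.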
# Sequence of Estrogen receptor beta (Homo sapiens) (Q92731 whole entry, the tested form may be a part): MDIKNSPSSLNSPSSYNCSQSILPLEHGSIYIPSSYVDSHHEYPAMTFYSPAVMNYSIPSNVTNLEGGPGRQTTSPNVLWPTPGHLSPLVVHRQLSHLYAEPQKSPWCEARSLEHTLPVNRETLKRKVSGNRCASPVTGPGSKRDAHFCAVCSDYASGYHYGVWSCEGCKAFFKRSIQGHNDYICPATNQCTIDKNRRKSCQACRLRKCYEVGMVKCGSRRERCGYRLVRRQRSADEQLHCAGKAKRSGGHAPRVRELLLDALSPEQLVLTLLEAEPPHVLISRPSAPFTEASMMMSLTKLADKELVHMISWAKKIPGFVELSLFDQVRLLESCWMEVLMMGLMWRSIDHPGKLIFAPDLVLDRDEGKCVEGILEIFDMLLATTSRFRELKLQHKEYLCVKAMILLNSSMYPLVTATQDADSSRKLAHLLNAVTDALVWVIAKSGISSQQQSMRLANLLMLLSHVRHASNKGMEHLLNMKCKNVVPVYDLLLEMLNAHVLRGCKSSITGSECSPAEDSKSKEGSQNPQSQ
SMILES,RBA [1] [%],RBA [2] [%],RBA [5] [%],Ki (Ishikawa [8]) [nM],other results
COC[C@H]1C[C@]2(C)C(O)CC[C@H]2[C@@H]2CCc3cc(O)ccc3[C@@H]12 (some centres undefined),20,114,240,–,Relative stimulatory activity (Ishikawa [3]): 125%; Ki (Ishikawa [4]): Agonist
CCCCOC[C@H]1C[C@]2(C)[C@@H](O)CC[C@H]2[C@@H]2CCc3cc(O)ccc3[C@@H]12,44,102,268,0.1,–
CCOCCC[C@H]1C[C@]2(C)[C@@H](O)CC[C@H]2[C@@H]2CCc3cc(O)ccc3[C@@H]12,48,87,75,0.3,–
CC(C)OCCC[C@H]1C[C@]2(C)[C@@H](O)CC[C@H]2[C@@H]2CCc3cc(O)ccc3[C@@H]12,114,220,93,0.2,–
"CC(C)(C)COC(=O)C[C@H]1C[C@]2(C)[C@@H](O)CC[C@H]2C2CCc3cc(O)ccc3[C@H]21 (single isomer, unassigned)",10,–,–,5.2,–
CC(C)(C)OCCC[C@H]1C[C@]2(C)[C@@H](O)CC[C@H]2[C@@H]2CCc3cc(O)ccc3[C@@H]12,81,128,82,0.09,–
CCOC[C@H]1C[C@]2(C)[C@@H](O)CC[C@H]2[C@@H]2CCc3cc(O)ccc3[C@@H]12,28,70,73,–,Ki (Ishikawa [10]): Partial agonist
"CCOCC[C@H]1C[C@]2(C)[C@@H](O)CC[C@H]2C2CCc3cc(O)ccc3[C@H]21 (single isomer, unassigned)",31,49,40,0.3,–
C[C@]12C[C@H](CCCOCCF)[C@@H]3c4ccc(O)cc4CC[C@H]3[C@@H]1CC[C@@H]2O,47,96,140,1.1,–
"CCCOCC[C@H]1C[C@]2(C)[C@@H](O)CC[C@H]2C2CCc3cc(O)ccc3[C@H]21 (single isomer, unassigned)",65,54,88,0.3,–
COCCC[C@H]1C[C@]2(C)[C@@H](O)CC[C@H]2[C@@H]2CCc3cc(O)ccc3[C@@H]12,34,159,111,0.3,–
"CCCOC(=O)C[C@H]1C[C@]2(C)[C@@H](O)CC[C@H]2C2CCc3cc(O)ccc3[C@H]21 (single isomer, unassigned)",38,–,–,1,–
C[C@]12C[C@H](COCCF)[C@@H]3c4ccc(O)cc4CC[C@H]3[C@@H]1CC[C@@H]2O,10,27,35,–,Ki (Ishikawa [9]): Partial agonist
CCCOC[C@H]1C[C@]2(C)[C@@H](O)CC[C@H]2[C@@H]2CCc3cc(O)ccc3[C@@H]12,43,146,125,0.3,–
"C[C@]12C[C@H](CCOCCF)[C@@H]3c4ccc(O)cc4CCC3[C@@H]1CC[C@@H]2O (single isomer, unassigned)",16,112,34,55,–
"CC(C)(C)OCC[C@H]1C[C@]2(C)[C@@H](O)CC[C@H]2C2CCc3cc(O)ccc3[C@H]21 (single isomer, unassigned)",2.3,5,2,20,–
"CC(C)OC(=O)C[C@H]1C[C@]2(C)[C@@H](O)CC[C@H]2C2CCc3cc(O)ccc3[C@H]21 (single isomer, unassigned)",17,–,–,2.1,–
"CCOC(=S)C[C@H]1C[C@]2(C)[C@@H](O)CC[C@H]2C2CCc3cc(O)ccc3[C@H]21 (single isomer, unassigned)",10,–,–,2.7,–
"CC(C)OCC[C@H]1C[C@]2(C)[C@@H](O)CC[C@H]2C2CCc3cc(O)ccc3[C@H]21 (single isomer, unassigned)",15,45,32,0.4,–
CCCCO[C@H]1C[C@]2(C)[C@@H](O)CC[C@H]2[C@@H]2CCc3cc(O)ccc3[C@H]21,2.1,7.5,21,–,Ki (Ishikawa [12]): Not Active

# Further lines, with some results ahead:
RBA [1] [%],RBA [2] [%],RBA [5] [%],SMILES,Ki (Ishikawa [8]) [nM],other results
25,67,90,"COCC[C@H]1C[C@]2(C)[C@@H](O)CC[C@H]2C2CCc3cc(O)ccc3[C@H]21 (single isomer, unassigned)",–,Ki (Ishikawa [6]): Partial agonist
0.1,–,–,"CCNC(=O)C[C@H]1C[C@]2(C)[C@@H](O)CC[C@H]2C2CCc3cc(O)ccc3[C@H]21 (single isomer, unassigned)",–,Ki (Ishikawa [7]): Partial agonist
7.7,–,–,CCCC(=O)CC[C@H]1C[C@]2(C)[C@@H](O)CC[C@H]2[C@@H]2CCc3cc(O)ccc3[C@@H]12,13,–
3.7,–,–,CCNC(=O)CC[C@H]1C[C@]2(C)[C@@H](O)CC[C@H]2[C@@H]2CCc3cc(O)ccc3[C@@H]12,–,Ki (Ishikawa [9]): Partial agonist
3.7,–,–,CCC(=O)CC[C@H]1C[C@]2(C)[C@@H](O)CC[C@H]2[C@@H]2CCc3cc(O)ccc3[C@@H]12,16,–
0.6,–,–,CNC(=O)CC[C@H]1C[C@]2(C)[C@@H](O)CC[C@H]2[C@@H]2CCc3cc(O)ccc3[C@@H]12,–,Ki (Ishikawa [9]): Partial agonist
13,–,–,"CCCC(=O)C[C@H]1C[C@]2(C)[C@@H](O)CC[C@H]2C2CCc3cc(O)ccc3[C@H]21 (single isomer, unassigned)",3.1,–
1,–,–,CC(=O)CC[C@H]1C[C@]2(C)[C@@H](O)CC[C@H]2[C@@H]2CCc3cc(O)ccc3[C@@H]12,–,Ki (Ishikawa [11]): Not Active
18,–,–,"CCC(=O)C[C@H]1C[C@]2(C)[C@@H](O)CC[C@H]2C2CCc3cc(O)ccc3[C@H]21 (single isomer, unassigned)",–,Ki (Ishikawa [9]): Partial agonist; Stimulatory activity (Ishikawa [13]): 1.9%
